Data taken from ChEMBL document CHEMBL4184148 (Bioorg Med Chem Lett, 2017).

Tests used:
[1] = system: Tyrosine-protein kinase ABL1 (Homo sapiens), P00519 [Q252H]; assay: Binding affinity to human phosphorylated ABL1 Q252H mutant expressed in HEK293 cells at 1 uM by Kinomescan method relative to control; assay type: cell-based
[2] = molecular target: RAC-beta serine/threonine-protein kinase (Homo sapiens) (UniProt P31751); assay: Binding affinity to wild-type human partial length AKT2 expressed in Escherichia coli BL21 at 1 uM by Kinomescan method relative to control
In short: (§1)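 Kinome-wide competition binding panel run by an outside provider, with each compound tested at a single concentration. Activity is read against the kinase panel.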

[3] = molecular target: Discoidin domain-containing receptor 2 (Homo sapiens) (UniProt Q16832); assay: Binding affinity to wild-type human partial length DDR2 (V555 to E855 residues) expressed in HEK293 cells at 1 uM by Kinomescan method relative to control; assay type: cell-based
[4] = molecular target: Receptor tyrosine-protein kinase erbB-3 (Homo sapiens) (UniProt P21860); assay: Binding affinity to wild-type human partial length ERBB3 (G684 to A987 residues) expressed in HEK293 cells at 1 uM by Kinomescan method relative to control; assay type: cell-based
[5] = system: Fibroblast growth factor receptor 3 (Homo sapiens), P22607 [G697C]; assay: Binding affinity to human partial length FGFR3 G697C mutant (R442 to S771 residues) expressed in Escherichia coli BL21 at 1 uM by Kinomescan method relative to control
Sequence of Fibroblast growth factor receptor 3 (Homo sapiens), P22607 [G697C] (P22607 whole entry G697C, the tested form may be a part): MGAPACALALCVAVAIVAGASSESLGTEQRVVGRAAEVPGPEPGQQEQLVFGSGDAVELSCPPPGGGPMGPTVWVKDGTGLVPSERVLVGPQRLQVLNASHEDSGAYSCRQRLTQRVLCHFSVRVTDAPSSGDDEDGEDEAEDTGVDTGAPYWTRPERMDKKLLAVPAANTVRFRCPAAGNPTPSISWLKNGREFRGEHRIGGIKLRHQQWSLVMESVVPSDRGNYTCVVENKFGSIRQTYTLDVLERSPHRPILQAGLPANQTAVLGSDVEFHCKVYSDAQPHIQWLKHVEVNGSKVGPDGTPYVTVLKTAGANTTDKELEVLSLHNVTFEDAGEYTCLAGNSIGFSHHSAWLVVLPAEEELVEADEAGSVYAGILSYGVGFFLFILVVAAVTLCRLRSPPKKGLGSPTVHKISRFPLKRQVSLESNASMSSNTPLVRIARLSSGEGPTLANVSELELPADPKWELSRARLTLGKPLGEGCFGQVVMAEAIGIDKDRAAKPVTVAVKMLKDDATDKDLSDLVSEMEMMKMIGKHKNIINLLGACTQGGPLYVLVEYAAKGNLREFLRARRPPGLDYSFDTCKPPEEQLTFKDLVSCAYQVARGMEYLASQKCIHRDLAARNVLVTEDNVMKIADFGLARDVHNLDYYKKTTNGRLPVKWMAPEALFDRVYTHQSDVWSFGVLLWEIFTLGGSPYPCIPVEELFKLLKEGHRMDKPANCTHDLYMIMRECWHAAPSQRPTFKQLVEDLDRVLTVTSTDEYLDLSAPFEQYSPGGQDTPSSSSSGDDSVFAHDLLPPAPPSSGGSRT

[6] = molecular target: Vascular endothelial growth factor receptor 1 (Homo sapiens) (UniProt P17948); assay: Binding affinity to wild-type human partial length FLT1 (R781 to F1239 residues) expressed in Escherichia coli BL21 at 1 uM by Kinomescan method relative to control
[7] = molecular target: G protein-coupled receptor kinase 3 (Homo sapiens) (UniProt P35626); assay: Binding affinity to wild-type human full length GRK3 (M1 to L688 residues) expressed in HEK293 cells at 1 uM by Kinomescan method relative to control; assay type: cell-based
In short: (§2)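 Run as one kinome-wide competition binding panel with each compound at a single fixed concentration. Results were plotted as a kinome-wide selectivity map.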

[8] = molecular target: Mitogen-activated protein kinase kinase kinase kinase 1 (Homo sapiens) (UniProt Q92918); assay: Binding affinity to wild-type human full length HPK1 (M1 to R799 residues) expressed in Escherichia coli BL21 at 1 uM by Kinomescan method relative to control; in short: as §2
[9] = molecular target: Insulin receptor-related protein (Homo sapiens) (UniProt P14616); assay: Binding affinity to wild-type human partial length INSRR (R950 to E1278 residues) expressed in Escherichia coli BL21 at 1 uM by Kinomescan method relative to control
[10] = molecular target: Interleukin-1 receptor-associated kinase 4 (Homo sapiens) (UniProt Q9NWZ3); assay: Binding affinity to wild-type human partial length IRAK4 (M1 to S460 residues) expressed in HEK293 cells at 1 uM by Kinomescan method relative to control; assay type: cell-based
[11] = molecular target: MAP/microtubule affinity-regulating kinase 4 (Homo sapiens) (UniProt Q96L34); assay: Binding affinity to wild-type human partial length MARK4 (K29 to G340 residues) expressed in Escherichia coli BL21 at 1 uM by Kinomescan method relative to control
[12] = molecular target: Serine/threonine-protein kinase MRCK beta (Homo sapiens) (UniProt Q9Y5S2); assay: Binding affinity to wild-type human partial length MRCKB (L56 to S417 residues) expressed in Escherichia coli BL21 at 1 uM by Kinomescan method relative to control
[13] = molecular target: Serine/threonine-protein kinase NLK (Homo sapiens) (UniProt Q9UBE8); assay: Binding affinity to wild-type human full length NLK (M13 to E527 residues) expressed in Escherichia coli BL21 at 1 uM by Kinomescan method relative to control; in short: as §1
[14] = molecular target: Phosphorylase b kinase gamma catalytic chain, skeletal muscle/heart isoform (Homo sapiens) (UniProt Q16816); assay: Binding affinity to wild-type human full length PHKG1 (M1 to Y387 residues) expressed in Escherichia coli BL21 at 1 uM by Kinomescan method relative to control; in short: as §1
Sequence of Phosphorylase b kinase gamma catalytic chain, skeletal muscle/heart isoform (Homo sapiens) (Q16816 whole entry, looked up, the tested form may be a part, canonical isoform): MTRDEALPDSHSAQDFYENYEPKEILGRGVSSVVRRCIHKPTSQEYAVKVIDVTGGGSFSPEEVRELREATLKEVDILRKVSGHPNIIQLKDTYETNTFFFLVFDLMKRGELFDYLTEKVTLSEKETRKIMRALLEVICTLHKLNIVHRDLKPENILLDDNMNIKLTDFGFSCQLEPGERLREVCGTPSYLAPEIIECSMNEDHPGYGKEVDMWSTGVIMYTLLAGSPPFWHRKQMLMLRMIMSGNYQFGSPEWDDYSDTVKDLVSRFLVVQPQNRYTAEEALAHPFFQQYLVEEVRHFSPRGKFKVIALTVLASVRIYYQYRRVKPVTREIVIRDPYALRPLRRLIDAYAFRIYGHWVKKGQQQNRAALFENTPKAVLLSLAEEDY

[15] = molecular target: Phosphatidylinositol 4-phosphate 3-kinase C2 domain-containing subunit beta (Homo sapiens) (UniProt O00750); assay: Binding affinity to wild-type human partial length PIK3C2B (M1 to L1634 residues) expressed in HEK293 cells at 1 uM by Kinomescan method relative to control; assay type: cell-based
[16] = molecular target: Phosphatidylinositol 3-kinase C2 domain-containing subunit gamma (Homo sapiens) (UniProt O75747); assay: Binding affinity to wild-type human partial length PIK3C2G (M1 to I1446 residues) expressed in HEK293 cells at 1 uM by Kinomescan method relative to control; assay type: cell-based
Sequence of Phosphatidylinositol 3-kinase C2 domain-containing subunit gamma (Homo sapiens) (O75747 whole entry, the tested form may be a part, canonical isoform): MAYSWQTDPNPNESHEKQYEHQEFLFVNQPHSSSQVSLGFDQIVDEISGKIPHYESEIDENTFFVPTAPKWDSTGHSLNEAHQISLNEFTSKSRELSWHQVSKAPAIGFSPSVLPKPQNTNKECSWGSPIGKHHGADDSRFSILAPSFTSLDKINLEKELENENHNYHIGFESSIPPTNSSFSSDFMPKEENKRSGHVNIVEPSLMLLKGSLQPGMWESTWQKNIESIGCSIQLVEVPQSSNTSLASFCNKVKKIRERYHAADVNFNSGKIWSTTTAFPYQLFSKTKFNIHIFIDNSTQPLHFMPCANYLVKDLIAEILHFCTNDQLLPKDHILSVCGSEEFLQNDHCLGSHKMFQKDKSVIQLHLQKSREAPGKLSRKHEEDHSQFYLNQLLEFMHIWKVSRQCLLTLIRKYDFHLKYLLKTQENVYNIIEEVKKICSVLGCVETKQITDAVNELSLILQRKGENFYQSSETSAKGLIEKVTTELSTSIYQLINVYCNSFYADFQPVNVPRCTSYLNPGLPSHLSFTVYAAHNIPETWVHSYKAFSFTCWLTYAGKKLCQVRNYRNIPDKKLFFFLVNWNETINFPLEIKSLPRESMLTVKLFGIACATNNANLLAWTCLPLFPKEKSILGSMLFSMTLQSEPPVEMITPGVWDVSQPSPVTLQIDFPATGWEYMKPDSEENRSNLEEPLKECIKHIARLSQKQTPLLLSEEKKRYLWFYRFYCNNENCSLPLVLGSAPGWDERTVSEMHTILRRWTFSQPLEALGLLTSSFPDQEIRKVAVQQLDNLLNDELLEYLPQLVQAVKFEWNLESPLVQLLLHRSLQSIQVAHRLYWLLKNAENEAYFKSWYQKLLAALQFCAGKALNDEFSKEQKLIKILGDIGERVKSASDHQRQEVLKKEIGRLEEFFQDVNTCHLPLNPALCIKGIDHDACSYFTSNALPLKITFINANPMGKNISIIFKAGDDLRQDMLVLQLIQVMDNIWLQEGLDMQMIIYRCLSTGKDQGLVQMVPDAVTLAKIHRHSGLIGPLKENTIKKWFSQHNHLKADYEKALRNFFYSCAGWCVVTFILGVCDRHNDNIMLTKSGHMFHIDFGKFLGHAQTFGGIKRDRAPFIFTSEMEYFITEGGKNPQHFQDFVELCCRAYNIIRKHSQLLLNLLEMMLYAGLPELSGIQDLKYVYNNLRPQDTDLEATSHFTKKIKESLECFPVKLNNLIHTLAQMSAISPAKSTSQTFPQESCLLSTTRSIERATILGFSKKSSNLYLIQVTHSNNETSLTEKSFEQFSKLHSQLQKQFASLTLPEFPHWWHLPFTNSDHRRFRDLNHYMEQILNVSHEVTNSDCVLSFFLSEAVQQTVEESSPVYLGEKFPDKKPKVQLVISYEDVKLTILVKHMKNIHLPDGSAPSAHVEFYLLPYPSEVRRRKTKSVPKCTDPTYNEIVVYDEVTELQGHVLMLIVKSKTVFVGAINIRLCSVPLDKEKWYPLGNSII

[17] = system: Phosphatidylinositol 4,5-bisphosphate 3-kinase catalytic subunit alpha isoform (Homo sapiens), P42336 [H1047Y]; assay: Binding affinity to human partial length PIK3CA H1047Y mutant (R108 to N1068 residues) expressed in HEK293 cells at 1 uM by Kinomescan method relative to control; assay type: cell-based
[18] = molecular target: Phosphatidylinositol 4-phosphate 5-kinase type-1 alpha (Homo sapiens) (UniProt Q99755); assay: Binding affinity to wild-type human full length PIP5K1A (M1 to H562 residues) expressed in Escherichia coli BL21 at 1 uM by Kinomescan method relative to control; in short: as §1
Sequence of Phosphatidylinositol 4-phosphate 5-kinase type-1 alpha (Homo sapiens) (Q99755 whole entry, the tested form may be a part): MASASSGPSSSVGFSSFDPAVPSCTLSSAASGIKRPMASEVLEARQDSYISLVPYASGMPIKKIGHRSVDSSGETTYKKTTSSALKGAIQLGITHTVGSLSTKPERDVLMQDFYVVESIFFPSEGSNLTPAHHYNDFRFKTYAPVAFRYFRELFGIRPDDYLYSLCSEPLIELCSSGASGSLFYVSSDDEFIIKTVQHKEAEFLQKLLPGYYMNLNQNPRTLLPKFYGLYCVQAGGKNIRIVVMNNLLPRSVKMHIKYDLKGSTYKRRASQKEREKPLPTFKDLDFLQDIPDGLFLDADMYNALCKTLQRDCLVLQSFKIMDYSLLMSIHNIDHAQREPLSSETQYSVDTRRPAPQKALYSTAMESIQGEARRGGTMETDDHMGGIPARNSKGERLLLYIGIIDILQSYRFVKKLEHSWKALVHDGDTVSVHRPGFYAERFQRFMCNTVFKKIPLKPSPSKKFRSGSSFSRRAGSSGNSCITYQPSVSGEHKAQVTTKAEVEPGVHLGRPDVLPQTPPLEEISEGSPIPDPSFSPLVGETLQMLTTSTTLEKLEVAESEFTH

[19] = molecular target: Membrane-associated tyrosine- and threonine-specific cdc2-inhibitory kinase (Homo sapiens) (UniProt Q99640); assay: Binding affinity to wild-type human partial length PKMYT1 (A88 to G366 residues) expressed in Escherichia coli BL21 at 1 uM by Kinomescan method relative to control
[20] = molecular target: Ribosomal protein S6 kinase alpha-3 (Homo sapiens) (UniProt P51812); assay: Binding affinity to wild-type human partial length N-terminal RSK3 kinase domain 1 (M1 to Q385 residues) expressed in Escherichia coli BL21 at 1 uM by Kinomescan method relative to control
Sequence of Ribosomal protein S6 kinase alpha-3 (Homo sapiens) (P51812 whole entry, the tested form may be a part): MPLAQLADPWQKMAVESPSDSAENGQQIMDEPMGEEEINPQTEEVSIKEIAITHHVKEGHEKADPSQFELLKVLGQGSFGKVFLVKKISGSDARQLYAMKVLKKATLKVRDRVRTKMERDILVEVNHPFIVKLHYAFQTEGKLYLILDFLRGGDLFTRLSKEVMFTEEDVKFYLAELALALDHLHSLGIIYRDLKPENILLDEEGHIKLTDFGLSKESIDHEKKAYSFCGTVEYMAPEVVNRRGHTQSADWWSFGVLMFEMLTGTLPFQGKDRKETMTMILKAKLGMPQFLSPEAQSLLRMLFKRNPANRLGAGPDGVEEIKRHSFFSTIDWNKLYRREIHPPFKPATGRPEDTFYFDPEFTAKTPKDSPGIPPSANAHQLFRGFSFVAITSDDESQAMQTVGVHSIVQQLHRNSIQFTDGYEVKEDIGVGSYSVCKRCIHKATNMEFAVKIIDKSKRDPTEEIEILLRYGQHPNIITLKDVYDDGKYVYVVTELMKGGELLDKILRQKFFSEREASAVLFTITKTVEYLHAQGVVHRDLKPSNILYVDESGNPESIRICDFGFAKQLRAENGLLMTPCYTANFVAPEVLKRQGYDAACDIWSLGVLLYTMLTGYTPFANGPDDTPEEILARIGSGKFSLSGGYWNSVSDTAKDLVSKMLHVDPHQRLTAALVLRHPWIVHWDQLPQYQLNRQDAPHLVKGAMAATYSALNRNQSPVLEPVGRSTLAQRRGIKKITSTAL

[21] = molecular target: Serine/threonine-protein kinase Sgk1 (Homo sapiens) (UniProt O00141); assay: Binding affinity to wild-type human partial length SGK (I60 to L431 residues) expressed in HEK293 cells at 1 uM by Kinomescan method relative to control; assay type: cell-based
Sequence of Serine/threonine-protein kinase Sgk1 (Homo sapiens) (O00141 whole entry, the tested form may be a part): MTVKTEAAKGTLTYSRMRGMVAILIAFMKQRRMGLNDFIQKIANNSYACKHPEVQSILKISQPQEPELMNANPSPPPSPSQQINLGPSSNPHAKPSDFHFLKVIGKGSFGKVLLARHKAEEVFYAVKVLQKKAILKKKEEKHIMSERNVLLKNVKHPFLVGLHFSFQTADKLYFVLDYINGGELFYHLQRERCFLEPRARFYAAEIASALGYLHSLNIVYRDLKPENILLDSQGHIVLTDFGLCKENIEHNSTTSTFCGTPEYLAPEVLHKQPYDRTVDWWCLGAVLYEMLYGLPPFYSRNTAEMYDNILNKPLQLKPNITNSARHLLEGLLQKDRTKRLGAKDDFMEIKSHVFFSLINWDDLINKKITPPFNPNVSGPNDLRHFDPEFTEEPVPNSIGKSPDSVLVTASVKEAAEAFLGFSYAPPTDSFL

[22] = molecular target: BDNF/NT-3 growth factors receptor (Homo sapiens) (UniProt Q16620); assay: Binding affinity to wild-type human partial length TRKB (Q547 to G838 residues) expressed in HEK293 cells at 1 uM by Kinomescan method relative to control; assay type: cell-based
[23] = molecular target: Tyrosine-protein kinase TXK (Homo sapiens) (UniProt P42681); assay: Binding affinity to wild-type human partial length TXK (L238 to W527 residues) expressed in Escherichia coli BL21 at 1 uM by Kinomescan method relative to control
Sequence of Tyrosine-protein kinase TXK (Homo sapiens) (P42681 whole entry, the tested form may be a part): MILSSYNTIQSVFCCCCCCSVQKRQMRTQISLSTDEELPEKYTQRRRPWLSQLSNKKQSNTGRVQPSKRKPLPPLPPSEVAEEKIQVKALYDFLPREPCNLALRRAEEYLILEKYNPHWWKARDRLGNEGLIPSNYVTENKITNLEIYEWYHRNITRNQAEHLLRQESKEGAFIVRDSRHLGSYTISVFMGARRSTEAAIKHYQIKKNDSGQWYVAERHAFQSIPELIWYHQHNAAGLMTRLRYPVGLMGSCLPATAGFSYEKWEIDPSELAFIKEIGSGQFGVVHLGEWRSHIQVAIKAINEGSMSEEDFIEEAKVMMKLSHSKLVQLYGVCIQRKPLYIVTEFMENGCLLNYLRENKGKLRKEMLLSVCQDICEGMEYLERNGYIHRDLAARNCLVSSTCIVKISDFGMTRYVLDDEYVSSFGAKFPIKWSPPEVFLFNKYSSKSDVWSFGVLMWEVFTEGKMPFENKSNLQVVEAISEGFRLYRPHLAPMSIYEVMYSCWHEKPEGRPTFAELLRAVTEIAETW

[24] = molecular target: Phosphatidylinositol 3-kinase catalytic subunit type 3 (Homo sapiens) (UniProt Q8NEB9); assay: Binding affinity to wild-type human partial length VPS34 (S282 to H879 residues) expressed in HEK293 cells at 1 uM by Kinomescan method relative to control; assay type: cell-based
[25] = molecular target: Serine/threonine-protein kinase VRK2 (Homo sapiens) (UniProt Q86Y07); assay: Binding affinity to wild-type human partial length VRK2 (M1 to T336 residues) expressed in HEK293 cells at 1 uM by Kinomescan method relative to control; assay type: cell-based

Row | Structure (SMILES) | Activity [1] [%] | Activity [2] [%] | Activity [3] [%] | Activity [4] [%] | Activity [5] [%] | Activity [6] [%] | Activity [7] [%] | Activity [8] [%] | Activity [9] [%] | Activity [10] [%] | Activity [11] [%] | Activity [12] [%] | Activity [13] [%] | Activity [14] [%] | Activity [15] [%] | Activity [16] [%] | Activity [17] [%] | Activity [18] [%] | Activity [19] [%] | Activity [20] [%] | other results
1 | CCC(=O)Nc1ccc(C(=O)Nc2ccc(Nc3ncc4c(n3)N(C)c3ccc(C)cc3C(=O)N4C)cc2)cc1 | 61 | 100 | 89 | 85 | 95 | 91 | 70 | 86 | 100 | 79 | 85 | 98 | 100 | 88 | 79 | 81 | 72 | 100 | 86 | 85 | Activity [21]: 79%; Activity [22]: 84%; Activity [23]: 93%; Activity [24]: 100%; Activity [25]: 61%
2 | C=CC(=O)Nc1ccc(C(=O)Nc2ccc(Nc3ncc4c(n3)N(C)c3ccc(C)cc3C(=O)N4C)cc2)cc1 | 85 | 95 | 96 | 81 | 93 | 87 | 100 | 100 | 100 | 95 | 52 | 96 | 81 | 99 | 98 | 71 | 62 | 100 | 96 | 89 | Activity [21]: 100%; Activity [22]: 100%; Activity [23]: 100%; Activity [24]: 99%; Activity [25]: 100%
